The sample as a whole holds a higher share of hits than the screen did.
INS-1E rescue = INS-1E beta cell protection from cytokine death. INS-1E cytokine-induced death, ATP luminescence, 48 h; normalised: neutral wells 0, positive control 100. protection from cytokine-induced ATP loss, % at 10 µM. 20,000 tested, 0.1% active. AID 488910;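 active means mean replicate protection from cytokine-induced ATP loss at least 50% and at least 75% of replicates each reaching 50%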
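assay system = INS-1E rat insulinoma cells | amount = 8000 cells per well | medium = phenol-red-free RPMI with 5% fetal bovine serum | doses = one compound concentration, pin transfer | timing = 48 h cytokine plus compound treatment, 10 min reagent incubation | also added = IL-1β, TNF-α and IFN-γ cytokine mix | signal = CellTiter-Glo luminescence measuring cellular ATP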
YB-1 expr inh = YB-1 expression inhibition; U2OS, qRT-PCR YB-1 vs CDIP delta delta Cp, 16 h; active compounds read high; zero = DMSO, each unit about twofold; delta delta Cp (YB-1 minus CDIP) (no concentration beside the values); 30,000 tested, 0.37% active;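 active means delta delta Cp rounded down to an integer at or above 3, about 3 SD of DMSO wells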;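 further: higher means less YB-1 transcript or more CDIP transcript relative to DMSO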
T cruzi intra = inhibitors of intracellular Trypanosoma cruzi | intracellular Trypanosoma cruzi in host cells, plate reader | activity score (inhibition), % at 5.01 µM | 22,000 tested, 4.9% active; in the data active means activity score above about 55%;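 further: parasites and compound incubated about four days before reading; 0% = median of neutral control wells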
* hit, by the source's call; ? = inconclusive; . = not tested or not shown.

SMILES	INS-1E rescue	YB-1 expr inh	T cruzi intra
COc1ccc(CN(C)C[C@@H]2Oc3ccc(NS(=O)(=O)c4ccc(C)cc4)cc3CC(=O)N([C@H](C)CO)C[C@H]2C)cc1	8	-0.023	68*
C[C@@H]1CN([C@@H](C)CO)C(=O)c2cccc(NC(=O)c3ccc(-c4nccs4)cc3)c2O[C@@H]1CN(C)Cc1ccc(C(=O)Nc2ccccc2N)cc1	?	-0.32	75*
C[C@H](C[C@@H](O)[C@](C)(O)[C@H]1CC[C@@]2(O)C3=CC(=O)[C@@H]4C[C@@H](O)[C@@H](O)C[C@]4(C)C3CC[C@]12C)C(C)(C)O (stereo partly specified)	.	-0.052	.
C[C@@H]1CN([C@@H](C)CO)C(=O)Cc2cc(NC(=O)Nc3ccccc3)ccc2O[C@@H]1CN(C)CC1CCCCC1	-18	0.39	9
C[C@H]1CN([C@@H](C)CO)C(=O)Cc2cc(NC(=O)Nc3ccc(F)cc3)ccc2O[C@@H]1CN(C)Cc1ccc(C(=O)Nc2ccccc2N)cc1	6	0.2	33
C[C@H]1CN([C@@H](C)CO)C(=O)c2cccc(NC(=O)c3nc4ccccc4s3)c2O[C@H]1CN(C)Cc1ccc(-c2ccccc2)cc1	-23	-0.74	23
COc1cccc([C@H]2C(C#N)=C(N)C(C#N)(C#N)C3=CCC(C)C[C@@H]32)c1 (stereo partly specified)	.	-0.084	.
O=C(CCc1ccc(O)c(O)c1)C[C@H](CCc1ccc(O)c(O)c1)O[C@@H]1OC[C@@H](O)[C@H](O)[C@H]1O	.	-0.23	.
C[C@@H]1CN([C@@H](C)CO)C(=O)c2cccc(NC(=O)c3ccncc3)c2O[C@@H]1CN(C)Cc1ccncc1	9	0.12	-7
C[C@@H]1CN([C@@H](C)CO)C(=O)c2cccc(NC(=O)Nc3ccc(C(F)(F)F)cc3)c2O[C@@H]1CN(C)CC1CCCCC1	-64	0.067	78*
C[C@H]1CN([C@@H](C)CO)C(=O)c2cccc(NC(=O)c3ccncc3)c2O[C@@H]1CN(C)Cc1ccc(-c2ccccc2)cc1	-16	-0.26	79*
C[C@H](CO)N1C[C@H](C)[C@@H](CN(C)Cc2ccccc2)Oc2c(NC(=O)c3ccc(-c4nccs4)cc3)cccc2C1=O	-9	0.76	53
C[C@H]1CN([C@@H](C)CO)C(=O)c2cccc(NC(=O)Nc3ccc(C(F)(F)F)cc3)c2O[C@@H]1CN(C)C(=O)Nc1ccc(F)cc1	8	-0.88	3
Cc1ccc(S(=O)(=O)N(C)C[C@H]2Oc3c(NC(=O)c4nc5ccccc5s4)cccc3C(=O)N([C@@H](C)CO)C[C@@H]2C)cc1	-12	-0.14	75*
O=C(N/N=C\c1ccc2ccccc2c1O)c1ccccc1O	-130	0.35	62*
CC12CCC(C(=O)N3NC(=O)[C@@H](c4ccccc4)[C@@H]3c3ccccc3)(OC1=O)C2(C)C (stereo partly specified)	.	-0.019	.
C[C@@H]1CN([C@H](C)CO)C(=O)c2cccc(NC(=O)c3nc4ccccc4s3)c2O[C@H]1CN(C)Cc1ccc2c(c1)OCO2	-27	-0.13	48
C[C@@H]1CN([C@@H](C)CO)C(=O)c2cccc(NC(=O)Nc3ccc(C(F)(F)F)cc3)c2O[C@@H]1CN(C)CC1CC1	-19	0.47	-17
COc1ccc(COCC(O)CS(=O)(=O)c2ccc(OC)c(OC)c2)cc1 (stereo unspecified)	.	0.14	.
C[C@@H]1CN([C@H](C)CO)C(=O)Cc2cc(NS(=O)(=O)c3ccc(F)cc3)ccc2O[C@H]1CN(C)Cc1ccc(C(F)(F)F)cc1	-13	-0.16	48
C[C@@H]1CN([C@@H](C)CO)C(=O)c2cccc(NC(=O)CCCCCC(=O)Nc3ccccc3N)c2O[C@H]1CN(C)CC1CC1	11	0.087	60*
C[C@H]1CN([C@@H](C)CO)C(=O)Cc2cc(NC(=O)Nc3ccc(F)cc3)ccc2O[C@H]1CN(C)Cc1ccccc1	-10	0.016	25
CCOC(=O)c1cnc2c(OC)cccc2c1NC1CCCCC1	.	-0.066	.
C[C@H](CO)N1C[C@H](C)[C@@H](CN(C)Cc2ccc(Oc3ccccc3)cc2)Oc2c(NC(=O)c3ccc(-c4nccs4)cc3)cccc2C1=O	-17	-0.67	67*
C[C@H](CO)N1C[C@H](C)[C@H](CN(C)Cc2ccc(C(F)(F)F)cc2)Oc2c(NC(=O)c3ccncc3)cccc2C1=O	-2	-0.018	65*
SMILES	INS-1E rescue	YB-1 expr inh	T cruzi intra
C[C@@H]1CCCCO[C@H](CN(C)S(=O)(=O)c2ccc(Cl)cc2)[C@@H](C)CN([C@H](C)CO)C(=O)c2cc(NC(=O)Nc3ccc(C(F)(F)F)cc3)ccc2O1	-53	-0.044	71*
C[C@H](CO)N1C[C@H](C)[C@@H](CN(C)Cc2ccc3c(c2)OCO3)Oc2c(NC(=O)c3ccncc3)cccc2C1=O	15	-0.013	76*
C[C@H]1CN([C@@H](C)CO)C(=O)Cc2cc(NC(=O)Cc3ccccc3)ccc2O[C@H]1CN(C)Cc1ccccc1	-12	-0.25	17
C[C@@H]1CN([C@H](C)CO)C(=O)Cc2cc(NS(=O)(=O)c3ccc(Cl)cc3)ccc2O[C@H]1CN(C)CC1CCCCC1	-20	-0.2	65*
CC(=O)OC[C@]12[C@H](OC(C)=O)[C@H](OC(C)=O)[C@@H]3[C@@H](OC(C)=O)[C@@]14O[C@@]3(C)COC(=O)c1ncccc1CC[C@H](C)C(=O)O[C@@H]([C@H](O)[C@@H]2OC(=O)c1ccccc1)[C@]4(C)O	.	-0.38	.
C[C@@H]1CN([C@@H](C)CO)C(=O)c2cccc(NC(=O)C3CCCCC3)c2O[C@@H]1CN(C)S(=O)(=O)c1ccccc1	-2	0.24	57*
C[C@H](CO)N1C[C@H](C)[C@@H](CN(C)CC2CC2)Oc2c(NC(=O)Nc3ccc4c(c3)OCO4)cccc2C1=O	-5	-0.11	58*
CSc1scc2c1-c1nc(SCC(=O)c3ccc(Cl)cc3)ncc1CC2	.	-0.078	.
O=C(C1CC1(c1ccccc1)c1ccccc1)N1CCCCC1 (stereo unspecified)	.	0.093	.
COc1cc(/C=C/C(=O)OCC[N+](C)(C)C)cc(OC)c1O	.	0.037	.
CO[C@@]12[C@@H]3NC3CN1C1=C(C(=O)C(N)=C(C)C1=O)[C@@H]2COC(N)=O (stereo partly specified)	.	1.3	.
CC(=O)Nc1sc2c(c1SC#N)CCCC2	.	0.3	.
O=S(=O)(NCCC12CC3CC(CC(C3)C1)C2)c1cccc2nsnc12	.	0.27	.
CCOC(=O)c1cc(C#N)c(Sc2ccc(C)cc2)nc1C(F)(F)F	.	-0.54	.
CC(C)(C)c1ccc(OCC(N)=NC(=O)c2ccc(OC(F)(F)F)cc2)cc1	.	-0.038	.
C[C@@H]1CN([C@H](C)CO)C(=O)Cc2cc(NC(=O)Nc3ccc(C(F)(F)F)cc3)ccc2O[C@@H]1CN(C)Cc1ccc(Oc2ccccc2)cc1	-35	-0.025	80*
COc1ccc(NC(=O)N(C)C[C@@H]2OCCCC[C@@H](C)Oc3ccc(NS(=O)(=O)c4ccc(C)cc4)cc3C(=O)N([C@H](C)CO)C[C@@H]2C)cc1	-1	0.38	-16

From PubChem BioAssay
